STAT1 blocker = STAT1 signaling inhibitors, primary screen, cell-based, HTS, luciferase reporter | NIH 3T3 STAT1-luciferase reporter, IFN-gamma, luminescence | inhibition, % at 5.5 µM | 200,000 tested, 0.35% active | AID 920, 2007;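 active = inhibition above a set limit, the mean inhibition across all tested compounds plus 3 SD, cut at about 34% in these data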
APP 5'UTR act = activators of APP 5'UTR luciferase reporter, primary screen, SH-SY5Y cells; SH-SY5Y APP 5'UTR luciferase reporter, luminescence; zero percent = DMSO vehicle wells; 190,000 tested, 1% active; activation, % at 2 µM; AID 1276, 2008;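 active = activation above a set limit, based on mean plus 3 SD of controls, cut at about 140% in these data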
STAT3 blocker = IL-6 driven STAT3 reporter inhibitors, primary screen, U3A cells, luciferase, luminescence, MLSCN library. 190,000 tested, 0.89% active. AID 862, 2007. IL-6 STAT3-luciferase reporter; host cell line lacks STAT1. inhibition, % at 5.5 µM;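 active = inhibition above the mean inhibition across all screened compounds plus 3 SD, cut at about 44% in these data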
NF-kB neuron act = activators of NF-kB expression in neurons, primary screen, cell-based, HTS; human neuronal cells, NF-kB reporter expression; hits give high values; 190,000 tested, 1.6% active; fold change at 12.5 µM; in the data active = fold change above about 3.3
STAT3 act = IL-6 driven STAT3 reporter potentiators, primary screen, U3A cells, luciferase, luminescence, MLSCN library; 190,000 tested, 0.91% active; AID 871, 2007; IL-6 STAT3-luciferase reporter; 100% = signal with IL-6 EC80 alone; activation (% of control), % at 5.6 µM;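 active = activation above the screen-wide mean of compound activation plus 3 SD, cut at about 130% in these data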
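Test system: STAT3-luciferase reporter U3A cells; Detection: reporter luminescence signal; Times: 1 h compound pre-exposure, 6 h IL-6 stimulation, 37 °C; Benchmarks: IL-6-only high control; Also added: IL-6 stimulus at 33 ng/mL final.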
STAT1 act = STAT1 signaling activators, primary screen, cell-based, HTS, luciferase reporter. NIH 3T3 STAT1-luciferase reporter, IFN-gamma, luminescence; 100% = IFN-gamma alone, no compound. activation (% of control), % at 5.5 µM. 200,000 tested, 2.6% active;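 active = activation above the screen-wide mean activation plus 3 SD, cut at about 130% in these data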
STAT1 act conf = STAT1 signaling activators, confirmation, cell-based, HTS, luciferase reporter; shares compounds with STAT1 act; NIH 3T3 STAT1-luciferase reporter, IFN-gamma potentiation, luminescence; 100% = IFN-gamma EC80 alone, no compound; activation (% of control), % at 5.7 µM; 1,200 tested, 97% active; AID 1262, 2008;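 active = activation above a set limit carried over from the earlier primary STAT1 screen, cut at about 140% in these data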
NFkB act STAT1ct = NF-kB reporter activators, TNF-alpha stimulated, counter-screen for STAT1 activator project, cell-based, HEK293T, luciferase luminescence; shares compounds with STAT1 act; 100% = TNF-alpha with vehicle only; activation (% of control), % at 5.7 µM; 1,200 tested, 43% active; AID 1306, 2008;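 active = activation above the mean of solvent-only control wells plus 3 SD, set per campaign, cut at about 130% in these data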;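 note: TNF-alpha given at a submaximal dose yielding about 80% of full reporter signal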
STAT3 act 2 = STAT3 reporter activation by STAT1 hits, confirmation, counter-screen for STAT1 activator project, U3A cells, luciferase, luminescence; shares compounds with STAT1 act; IL-6; cells lack STAT1; 100 = IL-6 alone, no compound effect; activation (% of control), % at 5.7 µM; 1,200 tested, 46% active; AID 1316, 2008;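 active = activation above the solvent-only control well mean plus 3 SD, set per plate batch, cut at about 110% in these data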;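 note: higher means more STAT3 reporter activation so hits are non-selective activators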
Of the large screens only hits and unclear results are named; the others gave an inactive call (follow-up assays come after a bar, where shown). In the library only some 4.9% were active in any assay of this set; here they are far more common.

COC(=O)c1cc(C(=O)NCc2ccccc2)c(=O)[nH]c1C	none
O=C(Nc1ccc2ccccc2c1)c1onc2c1CCCC2	APP 5'UTR act 206, NF-kB neuron act 8.1, STAT1 act 154 | STAT1 act conf 270 | NFkB act STAT1ct inactive | STAT3 act 2 inactive
Cc1cccc(NC(=S)NC2CC3CCCC(C2)N3Cc2ccccc2)c1C (stereo not drawn)	none
O=C(Nc1cccc(Cl)c1)c1cnn2cccnc12	NF-kB neuron act 3.69, STAT1 act 157.1 | STAT1 act conf 177.9 | NFkB act STAT1ct inactive | STAT3 act 2 122.8
O/N=C(/CCc1ccccc1)c1ccc2c(c1)OCCO2	STAT1 act 155 | STAT1 act conf 155 | NFkB act STAT1ct inactive | STAT3 act 2 inactive
CCOC(=O)c1sc(NC(=O)Nc2ccccc2Cl)cc1C	APP 5'UTR act 220, NF-kB neuron act 4.2, STAT1 act 186 | STAT1 act conf 295 | NFkB act STAT1ct inactive | STAT3 act 2 inactive
CC(NC(=O)CCN1N=C(c2ccccc2)CCC1=O)c1ccc2c(c1)OCCO2 (stereo not drawn)	none
CN=C(NC1CCCCC1)c1ccc(Cl)cc1	none
CCn1c(CC(=O)Nc2ccccc2)n[nH]c1=S	none
Cn1cccc1C(=O)C(=O)Nc1cc(Cl)cc(Cl)c1	none
COc1ccc2c(c1)oc(=O)c1cc(OC)ccc12	STAT1 act 153.1 (no result: STAT3 blocker, STAT3 act) | STAT1 act conf 152.2 | NFkB act STAT1ct inactive | STAT3 act 2 inactive
Cc1ccc(N2C(=O)N(CC(=O)Nc3ccc(C)c(C)c3[N+](=O)[O-])C(=O)C2C)cc1 (stereo not drawn)	none
Cc1nc(N)sc1C(=O)N/N=C/c1ccccc1[N+](=O)[O-]	STAT1 act 156 | STAT1 act conf 155 | NFkB act STAT1ct inactive | STAT3 act 2 118
Cc1cc(C(=O)CSc2nc3ccccc3[nH]2)c(C)n1Cc1ccco1	APP 5'UTR act 214, STAT1 act 165 | STAT1 act conf 209 | NFkB act STAT1ct inactive | STAT3 act 2 inactive
Nc1c(Cl)ncnc1N/N=C/c1ccccn1	none
CCCC[n+]1c(-c2ccc(Cl)cc2Cl)csc1Nc1ccccc1	none
O=C(Nc1nc2ccccc2[nH]1)c1cccc([N+](=O)[O-])c1	STAT1 act 156 (no result: NF-kB neuron act) | STAT1 act conf 169 | NFkB act STAT1ct inactive | STAT3 act 2 120
Cc1ccc2nc(NC(=O)Cc3cccs3)sc2c1	NF-kB neuron act 3.7, STAT1 act 153.8 | STAT1 act conf 180.0 | NFkB act STAT1ct 137.0 | STAT3 act 2 inactive
CC(C)NC(=O)NC(=O)COC(=O)Cc1c(F)cccc1Cl	none
COc1ccc(CCn2c(C)cc(C(=O)CSc3nc(N)cc(=O)[nH]3)c2C)cc1	none
O=C(Nc1ccccc1)c1ccc(S(=O)(=O)N2CCCCC2)cc1	none
CC(C)=CC(=O)Nc1nnc(-c2ccccc2)s1	STAT1 act 162 | STAT1 act conf 196 | NFkB act STAT1ct 135 | STAT3 act 2 inactive
